In the library only some 2.9% were active in any assay of this set; here they are far more common.
DENV2 CPE: inhibitors of DENV2 cytopathic effect; CPE inhibition, % at 9.99 µM; AID 651640; 350,000 compounds, 1.7% hits; DENV2-infected cells, cytopathic effect rescue, plate reader; in the data active means CPE inhibition above about 20%, passing the limit was not always enough; inconclusive means no clear call, values can overlap the other calls; tested in BHK-21 cells;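 further: 0% = median of neutral control wells and 100% = median of positive control wells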
SIRT5 inh: blocks human SIRT5 desuccinylation of peptide | 330,000 compounds, 1.1% hits | AID 652115 | Purified SirT5, succinyl-peptide AMC, trypsin-coupled fluorescence | inhibition, % at 15 µM | Q9NXA8; in the data active means inhibition above about 15%; inconclusive means no clear call, values can overlap the other calls
Target sequence (Q9NXA8 whole entry, looked up): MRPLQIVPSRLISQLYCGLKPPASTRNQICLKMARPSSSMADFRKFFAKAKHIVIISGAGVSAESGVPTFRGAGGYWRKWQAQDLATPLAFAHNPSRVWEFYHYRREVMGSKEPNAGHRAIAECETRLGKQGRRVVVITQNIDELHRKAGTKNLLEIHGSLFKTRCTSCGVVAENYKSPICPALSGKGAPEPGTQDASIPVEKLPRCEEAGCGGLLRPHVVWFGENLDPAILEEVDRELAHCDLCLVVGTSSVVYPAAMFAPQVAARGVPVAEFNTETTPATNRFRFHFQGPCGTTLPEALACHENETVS
S100A4 inh HTS: inhibitors of human S100A4 binding to myosin IIA peptide; 360,000 compounds, 0.14% hits; S100A4/TAMRA-MyoIIA peptide fluorescence polarization; AID 652163; inhibition, % at 10.7 µM; P26447;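 active means mean inhibition of at least 70% across replicates, with every replicate also reaching that level; inconclusive means mean inhibition reaches 70% but some replicates fall short; inactive means mean inhibition below 70%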
Target sequence (P26447 whole entry, looked up): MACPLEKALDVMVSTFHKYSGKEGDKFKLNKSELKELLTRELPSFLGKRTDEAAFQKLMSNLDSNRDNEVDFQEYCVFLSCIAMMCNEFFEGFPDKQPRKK
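Test system: S100A4 monomer protein. Medium: HEPES buffer with Ca2+, pH 7.2. Reagent: fluorescent myosin IIA peptide, 5 nM. Compound dosing: single-point compound testing. Timing: 5 min between mix addition and reading. Benchmarks: DMSO neutral and TFP positive wells.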
C2C12 statin: suppressors of simvastatin-induced myotoxicity in C2C12 myotubes | ATP luminescence, 48 h; scaled: DMSO 0, geranylgeraniol control 100 | rescue of ATP level, % at 7.49 µM | 330,000 compounds, 0.78% hits | AID 602340;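 active means mean ATP rescue above about 67%, or every replicate alone reaching that limit, limit read from the data, passing the limit was not always enough; inconclusive means no clear call, values can overlap the other calls; inactive means mean under the limit and some replicate under it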;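 further: myotubes were challenged with 10 µM simvastatin during compound exposure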
PGC1a acetyl inh: PGC1a acetylation modulation, inhibitor mode. U2OS PGC1a acetylation, AlphaScreen anti-acetyl-lysine; with virally co-expressed GCN5 acetyltransferase. inhibition, % at 15.6 µM. 350,000 compounds, 0.17% hits. AID 651687;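 active means every replicate shows inhibition of at least 40%; inconclusive means mean inhibition at least 40% but some replicate below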;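 further: 0% = neutral control wells and 100% = positive control wells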
An asterisk follows results filed as active; ! = not confirmed by another sample.

How did COc1ccc(NC(=O)Nc2cccc3c2O[C@@H](CN(C)C(=O)Nc2cccc4ccccc24)[C@@H](C)CN([C@@H](C)CO)C3=O)cc1 do in these assays?
DENV2 CPE: -4; C2C12 statin: 31; PGC1a acetyl inh: 2

How did Cc1ccc(OCC(=O)Oc2ccc(C(C)C)cc2)cc1 do in these assays?
DENV2 CPE: -2; SIRT5 inh: -2; S100A4 inh HTS: -1; C2C12 statin: -1; PGC1a acetyl inh: 14

Results for Cc1ccc(N2N=C(C(=O)O)CCC2=O)cc1Cl ?
DENV2 CPE: -2; SIRT5 inh: -3; S100A4 inh HTS: 1; C2C12 statin: 124*; PGC1a acetyl inh: 3

How did COc1ccc(CN(C)C[C@H]2Oc3c(NC(=O)Nc4ccc(OC)cc4)cccc3C(=O)N([C@@H](C)CO)C[C@@H]2C)cc1 do in these assays?
DENV2 CPE: -4; SIRT5 inh: -2; S100A4 inh HTS: -3; C2C12 statin: -10; PGC1a acetyl inh: 4

Results for CC(CCc1ccccc1)NC(=O)CN1CCN(Cc2ccc(Cl)cc2)C1=O (centres undefined) ?
DENV2 CPE: -2; S100A4 inh HTS: -7; C2C12 statin: 67*; PGC1a acetyl inh: 7

How did C[C@@H]1CN([C@@H](C)CO)C(=O)c2cccc(NC(=O)c3nc4ccccc4s3)c2O[C@H]1CN(C)Cc1ccc(C(=O)Nc2ccccc2N)cc1 do in these assays?
DENV2 CPE: -3; SIRT5 inh: 8; S100A4 inh HTS: -29; C2C12 statin: 101*; PGC1a acetyl inh: -6

How did C[C@H](CO)N1C[C@H](C)[C@H](CN(C)C(=O)C2CC2)Oc2ncc(-c3ccc(C(=O)N(C)C)cc3)cc2C1=O do in these assays?
DENV2 CPE: 10; SIRT5 inh: 7; S100A4 inh HTS: -2; C2C12 statin: 0; PGC1a acetyl inh: 10

Results for c1ccc2c(c1)[nH]c1nc3nncn3nc12 ?
DENV2 CPE: 7; SIRT5 inh: 18*; S100A4 inh HTS: 7; C2C12 statin: 12; PGC1a acetyl inh: -3

What do the screens show for `O=C(O)C1C2CCC(C2)C1C(=O)NCCc1ccc(F)cc1` (centres undefined)?
DENV2 CPE: -2; SIRT5 inh: 17*; S100A4 inh HTS: -3; C2C12 statin: -1; PGC1a acetyl inh: 13

Results for C[C@H](CO)N1C[C@H](C)[C@H](CN(C)CC2CC2)Oc2ccc(NC(=O)CCC(F)(F)F)cc2CC1=O ?
DENV2 CPE: 21*; SIRT5 inh: 6; S100A4 inh HTS: 12; C2C12 statin: 12; PGC1a acetyl inh: -25

How did COC(=O)[C@@]1(Sc2ccc(C)cc2)CC(=O)N[C@@H]1c1ccccc1 do in these assays?
DENV2 CPE: -7; SIRT5 inh: -2; S100A4 inh HTS: 0

What do the screens show for `O=C(C[C@H]1CC[C@@H]2[C@H](COC[C@H](O)CN2C(=O)c2ccccc2)O1)N1CCc2ccccc2C1`?
DENV2 CPE: 28*; SIRT5 inh: -6; S100A4 inh HTS: -11; C2C12 statin: 11; PGC1a acetyl inh: 2

What do the screens show for `C[C@@H]1CN([C@@H](C)CO)C(=O)c2cc(NC(=O)c3ccncc3)ccc2O[C@@H](C)CCCCO[C@@H]1CN(C)Cc1ccc(C(F)(F)F)cc1`?
DENV2 CPE: -4; SIRT5 inh: 16*; S100A4 inh HTS: -9; C2C12 statin: 121*

What do the screens show for `C[C@@H]1CN([C@H](C)CO)C(=O)Cc2cc(NC(=O)Nc3ccc(C(F)(F)F)cc3)ccc2O[C@H]1CN(C)S(=O)(=O)c1ccccc1`?
DENV2 CPE: 2; SIRT5 inh: 13; S100A4 inh HTS: -6; PGC1a acetyl inh: 4

How did CN(C)C(CNC(=O)CCc1nc2cc(Cl)ccc2n(Cc2ccccc2)c1=O)c1ccccc1 (centres undefined) do in these assays?
DENV2 CPE: -1; SIRT5 inh: -1; S100A4 inh HTS: 190*; C2C12 statin: 30; PGC1a acetyl inh: 0

How did Cc1cccc(C)c1NC(=S)NC1CCCCC1 do in these assays?
DENV2 CPE: 68*; SIRT5 inh: 1; S100A4 inh HTS: 1

How did CCN1[C@H](C(=O)N(C)C)[C@@H](CO)[C@@H]2Cn3c(ccc(-c4cccc(OC)c4)c3=O)[C@@H]21 do in these assays?
DENV2 CPE: 6; SIRT5 inh: -2; S100A4 inh HTS: 4; C2C12 statin: 4

Results for C[C@H](CO)N1C[C@H](C)[C@H](CN(C)Cc2ccc(O)cc2)OCc2cnnn2CCCC1=O ?
DENV2 CPE: 7; SIRT5 inh: -2; S100A4 inh HTS: -24; C2C12 statin: -1; PGC1a acetyl inh: 3
